The record followed here is ChEMBL document CHEMBL2390917, “Synthesis and biological evaluation of 2-(5-methyl-4-phenyl-2-oxopyrrolidin-1-yl)-acetamide stereoisomers as novel positive allosteric modulators of sigma-1 receptor” (Bioorg Med Chem, 2013).

Structures can show the parent of a compound that is named as a salt. The source made the active and inactive calls. No cut-off for these calls is given here. Residues, ends and D or L forms follow the SMILES beside them.

In assay [1] the target is Sigma non-opioid intracellular receptor 1 (Rattus norvegicus) (UniProt Q9R0C9). The experiment in a line: Positive allosteric modulation of Wistar rat sigma 1 receptor assessed as increase in electrically-stimulated vas deferens contraction at 10 uM after 10 mins. In a few lines: (§1)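 Isolated rat vas deferens, proximal ~15 mm segments, in K-H buffer at 32 °C gassed […], with 1.0 g passive tension and a 60 min adaptation. Field-stimulated at 0.1 Hz, 1 ms, 50 V. Cumulative PRE-084 (1–100 µM) was given, then washout and a 30 min rest. Test compound 10 µM was added for 10 min before cumulative PRE-084. Response is % increase over baseline amplitude; n=6, mean ± SEM, paired t-test.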
Sigma non-opioid intracellular receptor 1 (Rattus norvegicus), sequence (Q9R0C9 whole entry): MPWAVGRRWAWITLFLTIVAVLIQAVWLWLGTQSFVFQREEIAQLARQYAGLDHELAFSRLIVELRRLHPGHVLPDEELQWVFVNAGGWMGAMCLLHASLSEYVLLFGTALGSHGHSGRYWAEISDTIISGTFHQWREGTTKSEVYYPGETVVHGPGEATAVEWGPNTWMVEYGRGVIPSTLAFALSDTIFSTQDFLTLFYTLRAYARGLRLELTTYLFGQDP

Assay [2] shares this target. Kind of assay: Positive allosteric modulation of Wistar rat sigma 1 receptor assessed as potentiation of PRE-084 effect on electrically-stimulated vas deferens contraction at 10 uM preincubated for 10 mins followed by PRE-084 addition. In a few lines:
as §1

In assay [3] the target is Muscarinic acetylcholine receptor M5 (Homo sapiens, UniProt P08912). The experiment in a line: Binding affinity to human muscarinic M5 receptor by radioligand displacement assay. For orientation: In a radioligand displacement assay an active substance lowers the binding of a labelled ligand.
Muscarinic acetylcholine receptor M5, sequence (P08912 whole entry): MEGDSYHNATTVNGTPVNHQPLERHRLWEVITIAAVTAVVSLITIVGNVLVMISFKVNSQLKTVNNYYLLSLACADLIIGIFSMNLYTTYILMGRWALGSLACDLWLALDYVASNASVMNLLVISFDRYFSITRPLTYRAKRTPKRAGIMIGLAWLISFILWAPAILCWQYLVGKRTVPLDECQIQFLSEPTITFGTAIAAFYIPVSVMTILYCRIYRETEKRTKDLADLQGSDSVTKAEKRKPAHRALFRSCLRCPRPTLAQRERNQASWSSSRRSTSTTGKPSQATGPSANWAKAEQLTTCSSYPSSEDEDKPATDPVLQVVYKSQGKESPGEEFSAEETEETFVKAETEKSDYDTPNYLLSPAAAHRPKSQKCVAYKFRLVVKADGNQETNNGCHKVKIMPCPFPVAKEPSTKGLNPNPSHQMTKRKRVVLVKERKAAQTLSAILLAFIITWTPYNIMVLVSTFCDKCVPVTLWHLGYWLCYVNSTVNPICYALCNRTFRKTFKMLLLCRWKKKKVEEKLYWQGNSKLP
In assay [4] the target is 5-hydroxytryptamine receptor 2C (Homo sapiens, UniProt P28335). The experiment in a line: Binding affinity to human 5-HT2C receptor by radioligand displacement assay.
5-hydroxytryptamine receptor 2C, sequence (P28335 whole entry): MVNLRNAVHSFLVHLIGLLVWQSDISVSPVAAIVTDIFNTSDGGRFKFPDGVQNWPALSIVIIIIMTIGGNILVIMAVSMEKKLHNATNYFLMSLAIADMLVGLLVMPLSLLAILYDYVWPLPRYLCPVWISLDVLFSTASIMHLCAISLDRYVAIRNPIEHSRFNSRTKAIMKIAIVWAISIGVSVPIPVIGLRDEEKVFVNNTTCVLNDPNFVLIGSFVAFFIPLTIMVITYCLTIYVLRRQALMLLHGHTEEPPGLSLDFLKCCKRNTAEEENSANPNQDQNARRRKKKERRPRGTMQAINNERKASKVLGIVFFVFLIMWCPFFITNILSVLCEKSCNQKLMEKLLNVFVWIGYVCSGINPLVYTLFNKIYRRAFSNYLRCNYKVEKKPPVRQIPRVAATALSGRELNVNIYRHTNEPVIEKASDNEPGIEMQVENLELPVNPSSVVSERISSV
Assay [5] deals with Alpha-2A adrenergic receptor (Homo sapiens, UniProt P08913). The experiment in a line: Binding affinity to human adrenergic alpha2 receptor by radioligand displacement assay.
Alpha-2A adrenergic receptor, sequence (P08913 whole entry): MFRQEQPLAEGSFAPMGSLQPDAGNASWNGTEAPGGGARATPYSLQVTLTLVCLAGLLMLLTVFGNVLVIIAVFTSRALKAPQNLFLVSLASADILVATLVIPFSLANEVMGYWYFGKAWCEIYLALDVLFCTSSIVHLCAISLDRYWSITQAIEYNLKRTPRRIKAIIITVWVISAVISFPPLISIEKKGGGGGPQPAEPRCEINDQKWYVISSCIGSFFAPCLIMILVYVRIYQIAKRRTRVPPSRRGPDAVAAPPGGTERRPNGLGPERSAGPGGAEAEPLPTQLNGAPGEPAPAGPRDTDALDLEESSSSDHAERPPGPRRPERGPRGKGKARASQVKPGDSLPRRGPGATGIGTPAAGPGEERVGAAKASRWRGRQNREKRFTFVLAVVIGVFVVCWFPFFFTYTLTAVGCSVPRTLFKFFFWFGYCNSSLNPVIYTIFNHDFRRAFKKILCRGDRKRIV
Assay [6] addresses Adrenergic receptor alpha-1 (Homo sapiens, UniProt P35348+P25100+P35368). The experiment in a line: Binding affinity to human adrenergic alpha1 receptor by radioligand displacement assay.
Assay [7] can be described thus: Binding affinity to GABA-gated chloride channel (unknown origin) by radioligand displacement assay. Also noted: species or system Homo sapiens.
The nature of assay [8]: Binding affinity to sodium channel site 2 (unknown origin) by radioligand displacement assay. Also on record: species or system Homo sapiens.
In assay [9] the target is Type-2 angiotensin II receptor (Homo sapiens, UniProt P50052). Kind of assay: Binding affinity to human angiotensin AT2 receptor by radioligand displacement assay.
Type-2 angiotensin II receptor, sequence (P50052 whole entry): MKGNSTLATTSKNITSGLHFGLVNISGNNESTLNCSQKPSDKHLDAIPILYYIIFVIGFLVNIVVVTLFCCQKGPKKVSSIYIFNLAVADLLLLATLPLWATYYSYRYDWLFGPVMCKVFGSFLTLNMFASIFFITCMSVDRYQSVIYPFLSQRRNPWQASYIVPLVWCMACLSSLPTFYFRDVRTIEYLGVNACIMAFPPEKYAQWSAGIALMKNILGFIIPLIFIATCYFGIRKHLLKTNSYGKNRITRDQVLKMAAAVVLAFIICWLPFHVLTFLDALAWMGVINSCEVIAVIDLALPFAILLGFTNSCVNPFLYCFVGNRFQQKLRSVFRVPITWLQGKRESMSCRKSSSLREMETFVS
For assay [10], the target named is Sigma non-opioid intracellular receptor 1 (Homo sapiens, UniProt Q99720).
Sigma non-opioid intracellular receptor 1, sequence (Q99720 whole entry): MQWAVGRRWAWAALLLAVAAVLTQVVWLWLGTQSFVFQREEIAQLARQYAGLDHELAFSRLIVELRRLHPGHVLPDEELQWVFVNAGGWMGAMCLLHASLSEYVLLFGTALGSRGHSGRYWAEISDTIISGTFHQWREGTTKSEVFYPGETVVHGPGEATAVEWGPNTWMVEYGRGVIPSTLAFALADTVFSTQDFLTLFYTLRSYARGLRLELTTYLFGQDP
A short description of assay [11]: Binding affinity to P2Y receptor (unknown origin) by radioligand displacement assay. Also noted: species or system Homo sapiens.
In assay [12] the target is 5-hydroxytryptamine receptor 2B (Homo sapiens, UniProt P41595). Kind of assay: Binding affinity to human 5-HT2B receptor by radioligand displacement assay.
5-hydroxytryptamine receptor 2B, sequence (P41595 whole entry): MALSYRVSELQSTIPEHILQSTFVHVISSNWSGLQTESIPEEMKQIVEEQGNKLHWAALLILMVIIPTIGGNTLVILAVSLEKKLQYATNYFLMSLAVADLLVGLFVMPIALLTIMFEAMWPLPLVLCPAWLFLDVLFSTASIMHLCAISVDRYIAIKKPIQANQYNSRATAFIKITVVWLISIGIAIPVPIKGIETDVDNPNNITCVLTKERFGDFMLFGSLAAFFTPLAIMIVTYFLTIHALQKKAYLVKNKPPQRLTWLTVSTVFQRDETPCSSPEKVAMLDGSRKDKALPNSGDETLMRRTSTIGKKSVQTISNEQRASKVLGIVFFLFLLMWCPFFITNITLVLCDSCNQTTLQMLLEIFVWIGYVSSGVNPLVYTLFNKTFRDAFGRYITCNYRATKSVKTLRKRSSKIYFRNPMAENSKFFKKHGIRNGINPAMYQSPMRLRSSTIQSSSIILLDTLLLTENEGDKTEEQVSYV
Assay [13] in a line: Binding affinity to peripheral-type BZD receptor (unknown origin) by radioligand displacement assay. Also on record: species or system Homo sapiens.
A short description of assay [14]: Binding affinity to P2X receptor (unknown origin) by radioligand displacement assay. Also noted: species or system Homo sapiens.
A short description of assay [15]: Binding affinity to L-type calcium channel verapamil binding site (unknown origin) by radioligand displacement assay. Also noted: species or system Homo sapiens.
A short description of assay [16]: Binding affinity to PCP receptor (unknown origin) by radioligand displacement assay. Also on record: species or system Homo sapiens.

`C[C@@H]1[C@H](c2ccccc2)CC(=O)N1CC(N)=O`: the outcome in assay [1] was inactive. The result in assay [2] was Active.
For `C[C@@H]1[C@@H](c2ccccc2)CC(=O)N1CC(N)=O`, in that order: “inactive” and “Active”.
Regarding `C[N+]1(C)CCC(OC(=O)C(c2ccccc2)c2ccccc2)CC1` [4-DAMP], the IC50 (as a rule, the concentration that gives 50% inhibition) in [3] amounted to 0.8 nM.
The compound `COc1cc(OC)c(C(=O)CCCCN2CCC3(CC2)NC(=O)NC3=O)cc1NS(=O)(=O)c1ccc(C(F)(F)F)cc1` [RS-102,221] had an IC50 in assay [4] of 5.5 nM.
In turn, `Cc1ccc(OCC(O)C(C)NC(C)C)c2c1CCC2` (stereo not given) [ZENIDOLOL] returned an IC50 in assay [5] of 0.5 nM.
`CC(C)NCC(O)COc1ccc(CC(N)=O)cc1` (stereo not given) [ATENOLOL] displayed a 50% inhibitory concentration (IC50) in [6] of 230 nM.
Regarding `C=C(C)[C@@H]1[C@H]2OC(=O)[C@@H]1[C@]1(O)C[C@H]3O[C@]34C(=O)O[C@H]2[C@]14C` [PICROTOXININ], the IC50 in [7] is 250 nM.
On to `COc1ccc(C(=O)O[C@H]2CC[C@@]3(C)[C@@H]4CC[C@H]5[C@]6(O)C[C@H](O)[C@@]7(O)[C@@H](CN8C[C@@H](C)CC[C@H]8[C@@]7(C)O)[C@]6(O)C[C@@]53O[C@]24O)cc1OC` [VERATRIDINE], for which the IC50 in assay [8] was 7700 nM.
`CC(C)[C@H](NC(=O)[C@H](CCCNC(=N)N)NC(=O)[C@@H](N)CC(=O)O)C(=O)N[C@@H](Cc1ccc(O)cc1)C(=O)N[C@H](C(=O)N[C@@H](Cc1cnc[nH]1)C(=O)N1CCC[C@H]1C(=O)N[C@@H](C)C(=O)O)C(C)C` [ANGIOTENSIN] (H-DRVYVHPA-OH) had an IC50 in assay [9] of 0.13 nM.
As for `COc1cc2c(cc1OC)C(=O)C(CC1CCN(Cc3ccccc3)CC1)C2` (stereo not given) [DONEPEZIL], the affinity in [10], expressed as Ki, was 14.6 nM.
Take `Nc1ncnc2c1ncn2[C@H]1C[C@H](O)[C@@H](COP(O)(=S)OP(=O)(O)OP(=O)(O)O)O1` (stereo not given in full): the half-inhibitory concentration (IC50) in [11] was found to be 25 nM.
Turning to `C[C@H]1[C@H](c2ccccc2)CC(=O)N1CC(N)=O`, the outcome in assay [1] was inactive. For the same compound, in [2], the result was Active.
As to `COc1cc(CC(C)N)c(OC)cc1I` (stereo not given), the IC50 in assay [12] was 3.2 nM.
As to `CCC(C)N(C)C(=O)c1cc2ccccc2c(-c2ccccc2Cl)n1` (stereo not given) [PK-11195], the IC50 in assay [13] was determined as 1.1 nM.
Compound `Nc1ncnc2c1ncn2[C@@H]1O[C@H](COP(=O)(O)CP(=O)(O)OP(=O)(O)O)[C@@H](O)[C@H]1O` [DIPHOSPHOMETHYLPHOSPHONIC ACID ADENOSYL ESTER] yielded an IC50 in [14] of 3.5 nM.
Regarding `COc1ccc(CCN(C)CCCC(C#N)(c2cc(OC)c(OC)c(OC)c2)C(C)C)cc1OC` (stereo not given) [GALLOPAMIL], the concentration for half-maximal inhibition (IC50) in assay [15] was found to be 20 nM.
The compound `C[C@]12N[C@H](Cc3ccccc31)c1ccccc12` [DIZOCILPINE MALEATE] displayed a half-inhibitory concentration (IC50) in [16] of 6 nM.
